Only a selection was taken, and hits are over-represented in it overall.
CHOP inh: inhibitors of CHOP induction in ER stress response. CHO-K1 CHOP-promoter luciferase, tunicamycin-induced, 15-18 h. inhibition, % at 10 µM. 220,000 tested, 3.8% active;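 active = compounds that reduced the stress-induced luciferase reporter signal by more than about 70% of percent inhibition, limit read from the data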;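 note: 0% = tunicamycin plus vehicle and 100% = wells without tunicamycin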
CHOP UPR activ: apoptotic UPR (CHOP) activation; activation, % at 10 µM; 330,000 tested, 0.34% active; CHO-CHOP luciferase reporter, luminescence; percent of tunicamycin response over DMSO baseline; AID 449763;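 active = at 10 µM dose, activation of 40% or more, normalized to positive control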;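 note: 100% = tunicamycin at 10 µg/mL and 0% = DMSO alone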
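System: CHO-CHOP luciferase reporter cell line | Buffer or medium: F12 medium containing 10% fetal bovine serum | Doses: One dose, 10 µM in 0.5% DMSO | Times: 6 h compound exposure at 37 °C after overnight seeding | Signal: Luciferase luminescence | Read-out: % activation vs tunicamycin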
UPR XBP1 act: activators of adaptive arm of unfolded protein response (XBP1). AID 463104. 330,000 tested, 0.33% active. activation, % at 20 µM. CHO-XBP1 luciferase reporter, IRE1-XBP1 UPR activation, luminescence; percent of tunicamycin response, DMSO as zero;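 active = versus positive control, 20 µM dose yields 30% or more activation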;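 note: 100% = tunicamycin at 10 µg/mL and 0% = DMSO only wells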
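Material – CHO cell line with stable XBP1 luciferase reporter · Buffer or medium – F12 plus 10% FBS · Compound – single point, 20 µM final compound, 1% DMSO · Schedule – 16-18 h cell attachment at 37 °C, then 6 h compound exposure · Signal – Steady-Glo luminescence read · Benchmarks – high control tunicamycin 10 µg/mL final, low control DMSO vehicle only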
Jurkat NFkB inh: lowers PMA/ionomycin-induced NF-kB signal in Jurkat cells. PMA/ionomycin-induced NF-kB luciferase reporter, luminescence. inhibition, % at 4 µM. 330,000 tested, 0.53% active. AID 435003; in the data active = inhibition above about 50%
697 NFkB inh: lowers PMA/ionomycin-induced NF-kB signal in 697 B cells; 697 B-cell NF-kB luciferase reporter, 16 h; inhibition, % at 4 µM; 330,000 tested, 0.33% active; AID 435022; in the data active = inhibition above about 35%
CHOP confirm: confirmation of CHOP induction inhibitors. CHO-CHOP promoter luciferase reporter, tunicamycin-induced, luminescence. AID 504437. shares compounds with CHOP inh. inhibition, % at 10 µM. 2,100 tested, 45% active;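 active = mean of three repeat readings of reporter signal inhibition above a set limit, cut at about 70% in these data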;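 note: 0% = tunicamycin plus vehicle and 100% = wells lacking tunicamycin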
* = called active by the depositor; . = no result given.

SMILES	CHOP inh	CHOP UPR activ	UPR XBP1 act	Jurkat NFkB inh	697 NFkB inh	CHOP confirm
O=C(c1ccncc1)N1CCN(c2cccc(C(F)(F)F)c2)CC1	28	1	-5	-2	3	.
Cc1ccc(-c2cc(C(=O)NCc3cnn(C)c3)c3cc(Br)ccc3n2)cc1	101*	5	4	-36	-54	20
COc1ccc(-c2n[nH]c(C)c2-c2cnn(-c3ccccc3)c2)c(O)c1C	99*	2	1	12	13	3
CC1=C(C)/C(=N\OS(=O)(=O)c2ccc(C)cc2)C=CC1=O	108*	.	.	.	.	104*
CCCCCc1c(C)nc(NCc2ccccc2)[nH]c1=O	109*	-1	0	6	-7	134*
O=C1c2ccccc2C(=O)c2c1oc(C(F)(F)F)c2C(=O)c1ccccc1	107*	-2	-6	19	-4	121*
Cc1ccc(C(C(=O)NCc2ccco2)N(C(=O)CNC(=O)c2cccs2)c2c(C)cccc2C)cc1 (centres undefined)	101*	5	19	-10	-2	80*
CC(=O)N1c2ccc(S(=O)(=O)N(C)CC(=O)NC(C)c3ccccc3)cc2CC1C (centres undefined)	.	0	-3	5	-7	.
Cc1cccc(NC(=O)NCc2ccc3c(c2)cc(C)n3C)c1	106*	2	-1	16	2	27
CCOc1cccc2cc(-c3nnc(NCc4ccco4)s3)c(=O)oc12	97*	6	3	0	-45	20
COc1ccc(S(=O)(=O)N2CCOCC2)cc1NC(=O)CNC(=O)c1cccs1	.	-1	0	5	22	.
O=C(Nc1ccc(SC(F)F)cc1)c1ccc(F)cc1	24	4	-1	-106	-104	.
Cc1cc(=O)oc(C)c1C(=O)OCC(=O)c1ccccc1	-10	1	-1	-1	-17	.
Cc1nc2oc(C(=O)c3ccc(Br)cc3)c(N)c2c2c1COC(C)(C)C2	101*	1	5	6	6	-62
O=C(N/N=C/c1ccncc1)c1cc2c(ccc3ccccc32)o1	109*	-1	-3	-18	25	-56
CCCCOC(=O)C(C#N)c1nc2ccccc2nc1N1CCOCC1 (centres undefined)	61	1	1	16	1	.
O=C(Nc1ccc(OC(F)F)c(Cl)c1)Nc1ccc2c(c1)OCO2	106*	3	5	-20	-53	67
O=Cc1s/c(=N\S(=O)(=O)c2ccccc2)n(CCCCl)c1Cl	107*	.	.	.	.	112*
CCc1ccc(OCCNC(=O)c2ccccc2SCc2ccccc2)cc1	99*	-2	1	-35	-143	91*
COc1cccc(N2CCN(c3ccc4nnc(CCC(=O)Nc5cccc(C(C)=O)c5)n4n3)CC2)c1	.	2	-2	5	2	.
CC1=CC(C)(C)N2C(=O)C3(SCC(=O)N3c3ccc(F)cc3)c3cc(C)cc1c32 (centres undefined)	108*	-1	2	-8	12	112*
C[C@H](NC(=O)c1[nH]cnc1C(=O)Nc1ccc(Cl)cc1)C(=O)OC(C)(C)C	105*	1	-2	-5	-22	91*
O=C(O)CCCSCC(=O)Nc1ccccc1	-1	3	-1	12	8	.
COc1ccccc1N1CCN(/N=C/C=C\c2ccccc2[N+](=O)[O-])CC1	4	1	1	-6	4	.
CCC(C(=O)NC1CCCCC1)N(Cc1cccs1)C(=O)CCC(=O)Nc1cc(C)on1 (centres undefined)	.	0	-8	13	4	.
SMILES	CHOP inh	CHOP UPR activ	UPR XBP1 act	Jurkat NFkB inh	697 NFkB inh	CHOP confirm
Cc1nc2ccccn2c1C(=O)N=Nc1c(O)n(CCC(C)C)c2ccccc12	101*	2	6	-10	-48	105*
Nc1ccc(N=Nc2ccccc2O)c(N)c1	.	6	4	-103	-137	.
CCN1CCN(CCC(=O)Nc2cc(OC)cc(OC)c2)CC1	.	2	-3	9	-3	.
Cc1nc(C)c(C(=O)OCC(=O)Nc2cccc(C)c2C)s1	.	0	0	-3	5	.
Cc1cc(C)c(Cn2c(=O)n(CCCC(=O)NCc3ccco3)c(=O)c3ccccc32)c(C)c1	.	-4	1	-2	-8	.
Nc1ncnc(Sc2ncccn2)c1[N+](=O)[O-]	104*	.	.	.	.	45
COc1ccccc1C(CNC(=O)C(C)Oc1ccc(Br)cc1)N1CCCC1 (centres undefined)	.	-2	-4	1	0	.
Cc1ccc2nc(SC(C(=O)Nc3ccc(F)cc3)c3ccccc3)[nH]c2c1 (centres undefined)	106*	2	-2	-3	5	56
Cc1cc(C)n(-c2nc(NCC(C)O)c3c4c(sc3n2)COC(C)(C)C4)n1 (centres undefined)	15	1	3	-6	-2	.
COc1ccc(-n2nc3c(N4CCC(C(=O)NCCc5ccco5)CC4)nnc(C)c3c2C)cc1	.	-1	8	21	19	.
CCCCc1ccc(NC(=S)NCc2cccc(OC)c2)cc1	102*	-1	1	-3	-5	19
CC1=CCC[C@@H]2[C@@](C)(CC/C(C)=C/C(=O)O)[C@H](C)CC[C@@]12C	99*	1	-1	4	22	112*
Cc1nn(-c2ccccc2)c(OC(=O)c2cccs2)c1S(=O)(=O)c1ccc([N+](=O)[O-])cc1	45	3	0	5	9	.
O=C(CSc1nc(-c2ccccc2)c(-c2ccccc2)o1)Nc1nnc(-c2ccccc2)s1	23	0	0	6	-1	.
O=C(c1ccc(Cl)cc1)C1CCN(C(=O)c2ccc(F)cc2)CC1	.	0	-2	6	-24	.
CC(C)CCCC(C)NS(=O)(=O)Cc1ccccc1 (centres undefined)	37	-1	-3	-5	-11	.
COc1ccc(/C(O)=C2/C(=O)C(=O)N(c3ccccn3)C2c2cccc(Cl)c2)cc1 (centres undefined)	.	2	4	-27	3	.
CCCc1nc2oc(C(=O)c3ccccc3)c(N)c2c2c1COC(C)(C)C2	110*	-4	5	-39	-63	97*
O=C(ONc1ccc(N=NC(=O)c2ccccc2O)cc1)c1ccccc1	107*	-2	-4	-27	-47	132*
C=C(C(=O)c1ccccc1)C(C)C(=C)C(=O)c1ccccc1	100*	.	.	.	.	110*
Cc1c(-c2nc(N)nc(Nc3ccc(F)cc3)n2)oc2ccccc12	106*	5	7	-81	-103	40
Cc1[nH]n(-c2ccccc2)c(=O)c1/C=C1/C=c2ccccc2=N1	103*	.	.	.	.	78*
COc1ccccc1/C=C\C=N\n1c(C2CCCCC2)n[nH]c1=S	108*	0	2	-12	3	3
CC(/C=C1\SC(=O)N(CCCC(=O)O)C1=O)=C\c1ccccc1	101*	.	.	.	.	110*
Cn1c(N)c(Sc2ccc(F)cc2)c(=O)n(C)c1=O	7	1	-1	6	-1	.
COc1cc(C)nc(N2CCCC(C(=O)Nc3cccc(Cl)c3C)C2)n1 (centres undefined)	105*	-1	2	-9	-19	95*
